Published values gathered from unrelated publications.
Protocols differ between the studies behind these lines.
Read-out: cell growth or viability

| Compound | cell line | technique | concentration | time | endpoint | result |
| --- | --- | --- | --- | --- | --- | --- |
| COc1cc(C(=O)c2nc(-c3c[nH]c4cccc(C)c34)c[nH]2)cc(OC)c1OC | M14 | MTS |  | 72 h | IC50 | 167 nM |
| COc1c(C)c2c(c(O)c1C/C=C(\C)CCC(=O)O)C(=O)OC2 | MDA-MB-436 |  |  |  | IC50 | 1120 nM |
| N.N.[Cl][Pt][Cl] | Vero | MTT |  | 48 h | IC50 | 63100 nM |
| CC[C@@]1(O)C(=O)OCc2c1cc1n(c2=O)Cc2cc3ccccc3nc2-1 | MP41 | ATP luminescence |  | 72 h | IC50 | 117 nM |
| O=C(NCc1ccccc1)c1cn(Cc2ccc(C(F)(F)F)cc2)c2ccc(Oc3ccccc3)cc2c1=O | HCC70 |  |  | 72 h | CC50 | 20500 nM |
| COc1cc(C(=O)c2nc(-c3cccc4[nH]ccc34)c(Br)[nH]2)cc(OC)c1OC | M14 | MTS |  | 72 h | IC50 | > 1000 nM |
| N.N.O=C([O-])C1(C(=O)[O-])CCC1.[Pt+2] | Vero | MTT |  | 48 h | IC50 | 506000 nM |
| Cc1sc2c(c1C)C(c1ccc(Cl)cc1)=N[C@@H](CC(N)=O)c1nnc(C)n1-2 | MP41 | ATP luminescence |  | 72 h | IC50 | 153 nM |
| Cn1cc2cc(C(F)(F)c3nnc4ccc(-c5cnn(C6CC6)c5)nn34)c(F)cc2n1 | MKN-45 | CCK-8 |  | 72 h | IC50 | 12 nM |
| O=C(Nc1ccc(Cl)cc1)Nc1cccc(-c2cn(Cc3ccc(Br)cc3)nn2)c1 | NCI-H1299 | CCK-8 | 50 µM | 72 h | viability | 76.7% |
| CC(=O)N[C@H]1[C@@H](O[C@@H]2O[C@H](C[C@@H](O)[C@H]3O[C@@H](n4ccc(=O)[nH]c4=O)[C@H](O)[C@@H]3O)[C@H](O)[C@H](O)[C@H]2NC(=O)/C=C/CCCCCCCCCC(C)C)O[C@H](CO)[C@@H](O)[C@@H]1O | SK-BR-3 | WST-1 |  |  | IC50 | 110 nM |
